Paper PMC4423195 (Cell Death and Differentiation, 2015)
Entries after “also recorded” stand apart in the source; their conditions may differ.

Columns and labels:
HT22 cells [1] = experiment: FITC-Aβ42O binding/uptake in HT22 cells; type: cell-based, mouse; conditions: FITC-Aβ42O 0.1 μM, 2 h; MAB1965 1 : 500, MnCl2 0.5 mM or MgCl2 5 mM; n=4 replicates
HT22 cells [2] = experiment: JC-1 mitochondrial membrane potential imaging; type: cell-based, mouse; conditions: Aβ42O 1 μM, 2 h; HUTS-4 1 : 250, MAB1965 1 : 250, Nox inhibitor 40 nM; n=6
Outline: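 HT22 cells pre-exposed 45 min (methods; legend says 1 h) to HUTS-4 (1:250), MAB1965 (1:250), Nox inhibitor III (40 nM) or none, then Aβ42 oligomers (1 μM, 2 h). Washed, incubated with JC-1 (0.5 μM final, PBS) 15 min at 37°C. Live-cell imaging at 37°C; membrane potential expressed as green/red ratio.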

HT22 cells [3] = experiment: Mitosox-Red mitochondrial superoxide imaging; type: cell-based, mouse; conditions: Aβ42O 1 μM, 2 h, n=6
Outline: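 Following 45 min (methods; 1 h per legend) pretreatment ± HUTS-4 (1:250), MAB1965 (1:250) or Nox inhibitor III (40 nM), HT22 cells received Aβ42 oligomers (1 μM, 2 h). Washed, given Mitosox-Red at 5 μM final in PBS for 15 min at 37°C, washed again, fixed and imaged by confocal microscopy with identical settings.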

HT22 cells [4] = experiment: H2DCF general ROS imaging; type: cell-based, mouse; conditions: Aβ42O 1 μM, 2 h, n=6
Outline: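 HT22 cells pretreated 45 min (methods; legend gives 1 h) with or without HUTS-4 (1:250), MAB1965 (1:250) or Nox inhibitor III (40 nM), then Aβ42 oligomers (1 μM, 2 h). After PBS wash, loaded with H2DCF at 50 nM final in HBSS for 15 min at 37°C. Live-cell fluorescence imaging at 37°C under identical acquisition settings.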

14-3-3/SSH1 complex = experiment: 14-3-3/SSH1 complex, co-immunoprecipitation in HT22 cells; type: cell-based, mouse (HT22 mouse cell line); conditions: Aβ42O 1 μM, 2 h
[5] = molecular target: β1-integrin-Fc (extracellular domain fused with human IgG-Fc) (Homo sapiens, UniProt P05556); experiment: ELISA binding of biotin-Aβ42 to purified β1-integrin-Fc; conditions: n=4 replicates
Sequence of β1-integrin-Fc (extracellular domain fused with human IgG-Fc) (P05556 21-728): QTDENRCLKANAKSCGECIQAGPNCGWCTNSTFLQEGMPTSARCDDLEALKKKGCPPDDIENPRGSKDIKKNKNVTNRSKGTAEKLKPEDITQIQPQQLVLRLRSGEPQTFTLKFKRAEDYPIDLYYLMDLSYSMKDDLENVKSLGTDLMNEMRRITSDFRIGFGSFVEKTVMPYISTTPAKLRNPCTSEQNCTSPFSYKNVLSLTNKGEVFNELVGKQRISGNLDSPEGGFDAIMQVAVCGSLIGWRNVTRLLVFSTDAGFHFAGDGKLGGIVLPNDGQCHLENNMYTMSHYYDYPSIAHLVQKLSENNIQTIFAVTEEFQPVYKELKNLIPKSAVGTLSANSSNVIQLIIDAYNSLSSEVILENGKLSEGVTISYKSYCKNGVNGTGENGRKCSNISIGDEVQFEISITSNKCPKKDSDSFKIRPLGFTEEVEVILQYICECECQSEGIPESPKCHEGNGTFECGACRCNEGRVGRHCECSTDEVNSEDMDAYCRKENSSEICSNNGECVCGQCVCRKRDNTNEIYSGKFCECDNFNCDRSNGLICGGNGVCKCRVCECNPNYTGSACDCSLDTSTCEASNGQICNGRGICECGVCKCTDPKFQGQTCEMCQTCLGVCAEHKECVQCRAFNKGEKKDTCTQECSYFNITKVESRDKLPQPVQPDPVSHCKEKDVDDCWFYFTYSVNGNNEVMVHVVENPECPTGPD

[6] = system: DIV21 primary hippocampal neurons; experiment: FITC-Aβ42O binding to DIV21 primary hippocampal neurons; type: cell-based; conditions: 100 nM FITC-Aβ42O, 1 h, 37 °C
F-actin = F-actin staining in DIV21 hippocampal neurons; type: cell-based, mouse; conditions: Aβ42O 1 μM, 2 h, n=4–6 replicates
Outline: (§1)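 Hippocampal neurons from P0 WT or Cofilin+/− pups grown on poly-D-lysine to DIV21, then given Aβ42 oligomers (1 μM, 2 h). Fixed in 4% paraformaldehyde 15 min at RT, serum-blocked, primary antibody (Drebrin or PSD95) overnight at 4°C, secondary 45 min at RT; F-actin stained by rhodamine-phalloidin. Mean intensity measured in spine-containing neurites; n=4–6, ANOVA with Tukey test.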

[7] = system: transferrin receptor (TfR); experiment: Cell surface biotinylation, surface TfR in HT22 cells; type: cell-based, mouse (HT22 mouse cell line); conditions: Aβ42O 1 μM, 2 h or FN coating; surface/total; n⩾3 replicates
Talin [8] = experiment: FC-enriched fractionation of HT22 cells, Talin; type: cell-based, mouse (HT22 mouse cell line); conditions: Aβ42O (1 μM in text; 0, 0.25, 2 μM for 0, 2, 4 h in Figure S3 legend)
Outline: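 HT22 cells exposed to Aβ42 oligomers. Cytosolic proteins released with saponin buffer (0.1% saponin, 25 mM HEPES, 75 mM potassium acetate) for 10 min on ice. Remaining membrane/cytoskeletal proteins extracted in 2× SDS sample buffer with sonication to give the focal-contact-enriched fraction. Talin detected by immunoblot with ECL.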

Drebrin = Drebrin staining in DIV21 hippocampal neurons; type: cell-based, mouse; conditions: Aβ42O 1 μM, 2 h, n=4–6 replicates
Outline: as §1

Vinculin = experiment: FC-enriched fractionation of primary cortical neurons, Vinculin; type: cell-based, mouse; conditions: Aβ42O 1 μM, 2 h, n=3 replicates
Outline: (§2)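 DIV14 cortical neurons from P0 WT or Cofilin+/− pups given Aβ42 oligomers (1 μM, 2 h). Cytosol extracted with saponin buffer (0.1% saponin, 25 mM HEPES, 75 mM potassium acetate) 10 min on ice; residue taken up in 2× SDS sample buffer with sonication (focal-contact fraction). Talin/Vinculin immunoblotted and normalized to vehicle controls set at 100%; n=3, t-test.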

PrP^c = type: cell-based, mouse (HT22 mouse cell line)
Cofilin (mitochondrial) = experiment: Translocation of Cofilin to mitochondria in HT22 cells; type: cell-based, mouse (HT22 mouse cell line); conditions: Aβ42O 1 μM; 0, 2, 4 h; n=4 replicates
Outline: (§3)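 HT22 cells exposed to Aβ42 oligomers (1 μM) for 0, 2 or 4 h. Intact mitochondria separated from cytosol with a commercial isolation kit. Protein measured by BCA. Equal amounts run on SDS-PAGE, blotted to nitrocellulose, probed and detected by peroxidase secondary/ECL. Bands quantified densitometrically; n=4 replicates, t-test.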

HT22 cells [9] = experiment: Annexin V/PI apoptosis assay, HT22 cells; type: cell-based, mouse; conditions: Aβ42O 1 μM, 24 h / 18 h, 1% FBS; n=4 replicates
Outline: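 HT22 cells transfected for 48 h with Lipofectamine 2000 with control or SSH1 siRNA (100 nM final), then exposed to Aβ42 oligomers (1 μM, 18 h) in 1% FBS medium. Cells stained on coverslips with FITC-Annexin V and propidium iodide for 20 min at 25°C in the dark, PBS-washed and imaged by fluorescence confocal microscopy. Annexin V marks early apoptosis, PI late apoptosis.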

β1-integrin = type: cell-based, mouse (HT22 mouse cell line); conditions: Aβ42O 1 μM, 2 h; direct immunoblotting (total)
focal Vinculin = experiment: Focal Vinculin immunostaining in DIV21 primary hippocampal neurons; type: cell-based; conditions: Aβ42O 1 μM, 2 h, n=5 replicates
[10] = system: Cofilin (phospho-Cofilin); experiment: Immunoblot of phospho-Cofilin in primary cortical neurons; type: cell-based, mouse; conditions: Aβ42O 1 μM, 2 h, n=4 replicates
Talin [11] = experiment: FC-enriched fractionation of primary cortical neurons, Talin; type: cell-based, mouse; conditions: Aβ42O 1 μM, 2 h, n=3 replicates
Outline: as §2

activated β1-integrin = experiment: FITC-HUTS-4 staining of activated β1-integrin in primary hippocampal neurons; type: cell-based; conditions: DIV14 fixed and permeabilized neurons; Aβ42O 1 μM, 2 h; n=4 replicates
[12] = SDS-PAGE/immunoblotting of Aβ42 oligomer preparations; type: physicochemical; conditions: immunoblotting of Aβ42O preparation
PSD95 = PSD95 staining in DIV21 hippocampal neurons; type: cell-based, mouse; conditions: Aβ42O 1 μM, 2 h, n=4–6 replicates
Outline: as §1

SSH1/Cofilin complex = experiment: SSH1/Cofilin complex, co-immunoprecipitation in HT22 cells; type: cell-based, mouse (HT22 mouse cell line); conditions: Aβ42O 1 μM, 2 h; n=3 replicates
[13] = system: Cofilin (phospho-Cofilin); experiment: Cytosolic phospho-Cofilin in HT22 cells; type: cell-based, mouse (HT22 mouse cell line); conditions: Aβ42O 1 μM; 0, 2, 4 h
Outline: as §3

[14] = HUTS-4 1 : 250, MAB1965 1 : 250, Nox inhibitor 40 nM
[15] = DIV14 Cofilin^+/− cortical neurons

[Cl][Mn][Cl] [MnCl2]
effect on FITC-Aβ42O binding to HT22 cells (HT22 cells [1]): significantly reduced

c1ccc(Cn2nnc3c(Sc4nc5ccccc5o4)ncnc32)cc1 [NOX inhibitor]
extent of restoration of JC-1 membrane potential (HT22 cells [2]): not fully restored | prevention of Aβ42O-induced change in Mitosox-Red (HT22 cells [3]; [14]): significantly prevented such changes | prevention of Aβ42O-induced change in H2DCF (HT22 cells [4]; [14]): significantly prevented such changes

Cc1c(C)c2c(c(C)c1O)CCC(C)(C(=O)O)O2 (stereo not shown) [Trolox]
restoration of 14-3-3/SSH1 complexes reduced by Aβ42O (14-3-3/SSH1 complex; prior treatment 30 min, MAB1965 1:250 or Trolox 200 µM): largely restored

Aβ42 monomers: freshly solubilized monomer; tested as biotin-Aβ42M
binding to β1-integrin-Fc, monomers and fibrils ([5]; 5 mM MgCl2, biotin-Aβ42M or biotin-Aβ42F): bound poorly to β1-integrin-Fc

FITC-Aβ42O: FITC-Aβ1-42 (American Peptide), oligomer preparation
FITC-Aβ42O binding to neurons (localisation) [6]: associated with dendrites and dendritic spines

amyloid-β protein 1–42 oligomers [Aβ42O]
effect on F-actin, WT neurons (F-actin; spine-containing neurites): significantly depleted F-actin, Drebrin, and PSD95 | effect on F-actin, Cofilin^+/− neurons (F-actin; Cofilin^+/−): no significant effects | effect on surface TfR [7]: no significant effect on surface TfR | effect on FC-enriched Talin, HT22 cells (Talin [8]): saliently reduced FC-enriched but not cytosolic (cyto) Vinculin and Talin | effect on Drebrin, WT neurons (Drebrin; spine-containing neurites): significantly depleted F-actin, Drebrin, and PSD95 | effect on Drebrin, Cofilin^+/− neurons (Drebrin; Cofilin^+/−): no significant effects | binding to β1-integrin-Fc with MnCl2 ([5]; MnCl2 0.5 mM): essentially eliminated Aβ42O binding; also recorded: failed to support Aβ42O binding to β1-integrin-Fc | binding to β1-integrin-Fc in the absence of cation ([5]; no cation / absence of Mg^2+): did not bind to β1-integrin-Fc; also recorded: minimal binding | effect on FC Vinculin, Cofilin^+/− neurons (Vinculin; [15]): did not significantly deplete Vinculin and Talin | effect on FC-enriched/focal Vinculin, WT primary neurons (Vinculin; DIV14 cortical neurons): saliently reduced FC-enriched but not cytosolic (cyto) Vinculin and Talin; also recorded: depleted focal Vinculin and Talin | effect on surface PrP^c (PrP^c): unaffected | 14-3-3/SSH1 complexes (14-3-3/SSH1 complex): reduced 14-3-3/SSH1 complexes | translocation of Cofilin to mitochondria (Cofilin (mitochondrial)): rapidly increased the translocation of Cofilin to mitochondria | induction of early (Annexin V) and late (PI) apoptosis (HT22 cells [9]): significant induction of early (Annexin V) and late (PI) apoptosis | mitochondrial superoxide (Mitosox-Red) (HT22 cells [3]): increased mitochondrial superoxide (Mitosox-Red) | effect on total β1-integrin (β1-integrin): without altering total β1-integrin | focal Vinculin immunoreactivity in spine-containing dendrites (focal Vinculin): significantly reduced focal Vinculin immunoreactivity | Cofilin dephosphorylation/activation ([10]; WT primary cortical neurons): significantly induced Cofilin dephosphorylation/activation | Cofilin dephosphorylation in β1-integrin cKO neurons ([10]; β1-integrin cKO neurons (Lenti-Cre-mRFP)): absent in β1-integrin cKO neurons | effect on FC Talin, Cofilin^+/− neurons (Talin [11]; [15]): did not significantly deplete Vinculin and Talin | effect on FC-enriched/focal Talin, WT primary neurons (Talin [11]; DIV14 cortical neurons): saliently reduced FC-enriched but not cytosolic (cyto) Vinculin and Talin; also recorded: depleted focal Vinculin and Talin | reduction of FITC-HUTS-4-positive activated β1-integrin (activated β1-integrin): > 50% | oligomeric state on SDS-PAGE [12]: contained SDS-resistant dimers, trimers, and tetramers | effect on PSD95, WT neurons (PSD95; spine-containing neurites): significantly depleted F-actin, Drebrin, and PSD95 | effect on PSD95, Cofilin^+/− neurons (PSD95; Cofilin^+/−): no significant effects | SSH1/Cofilin complexes (SSH1/Cofilin complex): significantly increased SSH1/Cofilin complexes | phospho-Cofilin in the cytosol [13]: decreasing phospho-Cofilin in the cytosol | ROS levels (H2DCF) (HT22 cells [4]): increased ROS levels

fibronectin [FN]
effect on surface TfR [7]: modestly, but significantly, increased surface/total transferrin receptor (TfR) | effect on surface PrP^c (PrP^c): unaffected
